Screening results as filed in PubChem BioAssay.
PLK1 PBD inh = Plk1 polo box domain binding inhibitors, primary screen, biochemical, fluorescence polarization. Plk1 PBD phosphopeptide binding. inhibition, %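 (tested at about 20 µM)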. hit rate 0.13% among 97,000. AID 693, 2007; in the data active = inhibition above about 34%, passing the limit was not always enough
Cav32 inh = Cav3.2 calcium influx blockers – cell-based, Fluo-4 calcium fluorescence, FDSS, MLSMR library, primary screen | AID 449739, 2010 | Cav3.2-expressing cells; active compounds read low | B-score at 10 µM | hit rate 4% among 100,000 | Voltage-dependent T-type calcium channel subunit alpha-1H (Homo sapiens), O95180;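 active = single-dose well whose peak fluorescence ratio is a statistical outlier from its plate by either plate-standardised score or position-corrected B-score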
PTK2B oligo ant = antagonists of Pyk2 self-association, primary screen, Q293 cells, FERM NanoBiT luminescence, HTS; Protein-tyrosine kinase 2-beta (Homo sapiens), Q14289; z-score (the deposit names both 25 µM and 10 µM); hit rate 0.83% among 99,000; active compounds read low;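 active = Z-score of -3 or lower, scaled per plate to the spread of control and sample wells; inactive = z-score above -3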;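 note: negative z-score means lost luminescence so less FERM oligomerization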
PLK1 inh = human PLK1 kinase inhibitors, primary screen, biochemical, TR-FRET; inhibition, % at 10 µM; recombinant PLK1 kinase, TR-FRET peptide phosphorylation; hit rate 0.53% among 97,000; AID 619, 2007; Serine/threonine-protein kinase PLK1 (Homo sapiens), P53350;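 active = inhibition of 50% or more in the single-concentration screen; inactive = inhibition below 50%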;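 note: 0% = DMSO max control and 100% = H-89 dihydrochloride min control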
FAK inh = FAK kinase inhibitors, primary screen, biochemical; Focal adhesion kinase 1 (Homo sapiens), Q05397; biochemical FAK kinase activity assay; hit rate 0.84% among 97,000; inhibition, %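 (tested at 7 µM)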; AID 727, 2007;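 note: 0% = DMSO and 100% = reference compound high control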
Target sequence (Q05397 whole entry, looked up): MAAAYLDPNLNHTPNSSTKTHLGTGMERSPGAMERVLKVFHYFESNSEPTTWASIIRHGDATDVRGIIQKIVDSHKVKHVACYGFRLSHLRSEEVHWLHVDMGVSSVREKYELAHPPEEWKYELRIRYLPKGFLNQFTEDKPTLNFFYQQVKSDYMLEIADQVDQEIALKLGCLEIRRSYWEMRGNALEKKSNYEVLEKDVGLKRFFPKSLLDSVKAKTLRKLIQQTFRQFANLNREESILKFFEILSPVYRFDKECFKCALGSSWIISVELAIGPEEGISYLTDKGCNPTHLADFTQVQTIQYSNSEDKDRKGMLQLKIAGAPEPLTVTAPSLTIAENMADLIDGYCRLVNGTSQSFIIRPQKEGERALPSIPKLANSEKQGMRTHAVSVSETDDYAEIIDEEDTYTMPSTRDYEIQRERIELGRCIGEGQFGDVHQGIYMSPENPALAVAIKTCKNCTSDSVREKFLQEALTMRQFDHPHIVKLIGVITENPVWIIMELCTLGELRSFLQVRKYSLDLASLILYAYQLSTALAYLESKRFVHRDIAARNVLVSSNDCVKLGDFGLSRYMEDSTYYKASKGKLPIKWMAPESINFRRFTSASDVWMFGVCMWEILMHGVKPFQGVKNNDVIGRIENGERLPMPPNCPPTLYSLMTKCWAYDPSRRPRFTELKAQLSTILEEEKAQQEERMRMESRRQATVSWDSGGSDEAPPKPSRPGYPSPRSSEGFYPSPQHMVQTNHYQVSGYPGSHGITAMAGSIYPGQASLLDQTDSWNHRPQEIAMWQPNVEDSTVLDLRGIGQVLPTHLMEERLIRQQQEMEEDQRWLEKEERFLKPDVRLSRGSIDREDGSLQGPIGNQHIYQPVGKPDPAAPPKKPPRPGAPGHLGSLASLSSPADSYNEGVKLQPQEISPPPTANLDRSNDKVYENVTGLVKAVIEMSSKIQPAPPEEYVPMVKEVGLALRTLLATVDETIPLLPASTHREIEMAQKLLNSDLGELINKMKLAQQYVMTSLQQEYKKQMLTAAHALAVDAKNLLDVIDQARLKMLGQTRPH
Rev-RRE block = HIV-1 Rev-RRE binding inhibitors, primary screen, biochemical, FRET, protein-RNA interaction; P05866; Rev peptide-RRE RNA binding; inhibition, % at 8 µM; hit rate 0.79% among 97,000; AID 704, 2007;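 active = inhibition above the screen-wide mean plus 3 SD, cut at about 35% in these data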;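 note: 0% = median DMSO wells and 100% = median Neomycin B control wells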
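assay system = Cy5-tagged RRE RNA duplex with fluorescein-tagged Rev peptide | incubation = 5 + 15 min at 25 °C | also added = labelled Rev peptide | measure = % inhibition of FRET ratio versus controls | benchmarks = DMSO wells as 0% and neomycin B wells as 100% inhibition | measured by = FRET fluorescence readout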
PBD redox DR = redox cycling hydrogen peroxide generation, dose response, artefact control for Plk1 PBD inhibitor project, biochemical. 120 tested, under 10 active. redox cycling H2O2 generation, DTT, counter-screen. shares compounds with PLK1 PBD inh. EC50, µM; call rule not given here
FAK inh conf = FAK kinase inhibitors, retest, confirmation, biochemical | shares compounds with FAK inh | FAK kinase biochemical inhibition assay | inhibition, % at 7 µM | hit rate 28% among 750
An asterisk follows results filed as active; . = no result given. In the library only some 5.8% were active in any assay of this set; here they are far more common. Cut-off read from the data, not from the text of the source, unless noted: active = inhibition above about 19%; inactive = the rest.

SMILES	PLK1 PBD inh	Cav32 inh	PTK2B oligo ant	PLK1 inh	FAK inh	Rev-RRE block	PBD redox DR	FAK inh conf
CC(=O)N1CCc2cc(Br)cc(S(=O)(=O)NCc3ccccn3)c21	55.5*	1.2	-0.33	-4.2	-11.5	1.8	>50	.
COC(C[C@@H](O)C[C@@H](O)[C@@H](C)OCc1ccccc1)OC	.	-0.781	.	.	.	.	.	.
O=C(Oc1ccccc1Cl)c1ccccc1P(=O)(O)O	-25.7	-3.5	0.68	-8.8	72.2*	6.4	.	68.4*
Cc1ccc2cc(C(c3nnnn3C3CCCC3)N3CCN(c4ccccc4)CC3)c(=O)[nH]c2c1 (stereo unspecified)	60.7*	-6.07*	1.9	-4.6	-9.3	0.9	>50	.
Nc1nnc(SCC(=O)NCCOc2ccccc2)s1	10.9	-0.609	-0.94	-5.5	-1.2	6.8	.	.
CCCCn1c(SCC(=O)Nc2ccc3c(c2)OCO3)nc2c1c(=O)n(C)c(=O)n2C	8.6	-0.0283	-0.78	14.1	-2.4	3.3	.	.
CC(=O)N(/N=C1\Sc2ccccc2C1=O)c1ccccc1C	124.8*	0.788	-2.22	-15.1	21.7*	9.3	>50	16.7
CCOC(=O)c1cnc2ccc(C)cc2c1Sc1ccccc1	-12.8	-0.817	-1.97	-9.5	22.1*	12.5	.	2.5
CC(C)(C)NC(=O)CC(c1ccccc1)c1ccccc1O (stereo unspecified)	-2.8	0.0118	0.28	-14.9	-1.4	8.3	.	.
CC(=O)CCc1ccc(OC(=O)c2cccnc2)cc1	-18.5	1.07	0.36	-8.1	-1.1	1.5	.	.
COc1cc(S(=O)(=O)N2CCCCCC2)ccc1-n1cnnn1	38.2*	1.32	-0.3	-2.5	0.0	-5.4	>50	.
CCC(CC)C(=O)Nc1cccc(S(=O)(=O)c2cccc(NC(=O)C(CC)CC)c2)c1	-17.7	0.00454	-0.85	-14.4	1.4	-0.9	.	.
CC(C)Sc1nc(N2CCOCC2)c2c(c1C#N)CC(C)(C)N(C)C2	48.0*	1.67	0.43	7.8	1.1	1.2	>50	.
O=C(CSc1nc2ccccc2s1)Nc1ncccn1	.	0.34	1.74	.	.	.	.	.
CC(=O)N(/N=C1\Sc2ccccc2C1=O)c1ccccc1	101.1*	-0.0347	-1.56	-5.5	8.4	4.3	>50	.
Cn1nc(-c2ccc(Cl)cc2)nc2c(=O)n(C)c(=O)nc1-2	65.0*	-2.64	.	2.0	69.2*	26.3	>50	66.9*
Cc1nn(C)c(N)c1C(O)(c1nccn1C)C(F)(F)F (stereo unspecified)	.	-0.0627	0.86	.	.	.	.	.
CCCc1nc2sc3c(c2c(=O)n1NC(=O)CCC(=O)O)CCCC3	46.0*	0.279	0.32	-5.4	-4.2	3.3	>50	.
COC(=O)c1ccccc1S(=O)(=O)N1Cc2cc([N+](=O)[O-])ccc2Oc2ccccc21	-1.9	-3.03	-2.32	-10.3	2.3	14.2	.	.
COc1ccc(CC2NCCC3(O)CCCCC23)cc1 (stereo unspecified)	39.2*	-0.314	0.79	-15.6	-1.2	2.9	>50	.
Cc1ccc(S(=O)(=O)N2CCN(C(=O)CSc3ncc(C(F)(F)F)cc3Cl)CC2)cc1	-15.8	-0.847	-0.3	-8.3	2.4	5.4	.	.
COc1ccc(C2Nc3ccccc3C(=O)N2Cc2ccco2)cc1COc1ccc(NC(C)=O)cc1 (stereo unspecified)	12.9	-0.061	-0.13	-7.9	-1.9	1.2	.	.
O=C(CC1C(=O)NCCN1C(=S)Nc1ccccc1)Nc1ccc2c(c1)OCCO2 (stereo unspecified)	43.3*	0.592	-1.04	-1.1	23.0*	2.8	>50	1.1
Nc1ccc2c(c1)C(=O)C(=O)c1ccccc1-2	95.4*	0.0612	-4.09*	-0.6	57.2*	4.1	>50	57.8*
O=C(c1cccc(S(=O)(=O)N2CCCC2)c1)N1CCN(c2ccccc2F)CC1	-16.1	0.0233	0.76	-10.0	34.9*	9.4	.	-1.1
SMILES	PLK1 PBD inh	Cav32 inh	PTK2B oligo ant	PLK1 inh	FAK inh	Rev-RRE block	PBD redox DR	FAK inh conf
O=C(Nc1cccn(Cc2c(Cl)cccc2Cl)c1=O)c1c(Cl)cccc1Cl	51.0*	-6.49*	-1.27	-10.3	-2.0	7.3	>50	.
Cc1ccccc1NS(=O)(=O)c1cc(C(=O)NCc2ccco2)ccc1C	38.1*	-0.456	-0.57	-2.7	-2.1	3.6	>50	.
CSc1nc(C)cc(OCCNS(=O)(=O)c2cc(C)ccc2C)n1	.	-0.0573	0.66	.	.	.	.	.
COc1ccc2c(C)cc(N3CCOCC3)nc2c1	-9.3	0.531	0.05	-1.7	0.2	10.8	.	.
CCOC(=O)N1CCN(C(=O)CN2C(=O)COc3ccc(C(C)(C)C)cc32)CC1	-5.8	0.991	1.75	4.1	2.0	-1.2	.	.
COc1ccc2sc3ccccc3c(=O)c2c1	-0.7	0.062	0.51	-12.5	29.5*	2.4	.	11.6
O=[N+]([O-])c1cc(C(F)(F)F)ccc1NCCNC(=S)Nc1ccc(Cl)cc1	1.4	0.0445	-1.21	1.9	4.2	-1.6	.	.
O=C(CNS(=O)(=O)c1ccc(Br)s1)N1CCCC1	43.8*	-0.791	-0.66	-3.1	1.3	5.4	>50	.
C=CCn1c(SCC(=O)NCc2ccccc2)nnc1-c1ccccc1O	16.3	0.303	0.08	-16.3	-0.8	11.4	.	.
CCC1(C)Cc2c(C#N)c(N)sc(=S)c2CO1 (stereo unspecified)	-19.1	0.381	-0.71	-3.6	-2.8	14.4	.	.
Cc1nc2c(n1C1CCCCC1)C(=O)c1ccccc1C2=O	15.0	.	-0.35	-9.8	7.6	6.9	.	.
COc1ccccc1NC(=O)CCc1nc(-c2cccs2)no1	7.0	0.854	1.2	-35.8	-1.3	1.9	.	.
Cc1oc2c(c1C(=O)c1ccccc1)C(=O)C(=O)c1ccccc1-2	123.7*	-5.05	-2.22	-0.3	30.1*	4.4	>50	21.7*
COc1ccc2c3c(cccc13)NN=C2C	38.0*	.	.	32.9	84.1*	-19.1	>50	14.8
Cc1ccc(NC2=C/C(=N\S(=O)(=O)c3cccs3)c3ccccc3C2=O)c(C)c1	61.9*	-2.63	-3.68*	4.5	40.8*	4.0	>50	.
O=C(Nc1ccn(Cc2ccc(Cl)cc2)n1)c1ccc2c(c1)OCO2	-16.4	-2.29	0.28	1.5	-1.3	4.8	.	.
O=C(NC1(O)C(=O)c2ccccc2C1=O)c1ccccc1	81.8*	.	0.11	5.3	21.8*	4.2	>50	7.4
COCCn1c(N)c(C(=O)OCc2ccccc2)c2nc3ccccc3nc21	1.2	-3.62	-0.73	-19.3	-0.3	16.8	.	.
